Experimental data from ChEMBL document CHEMBL4823260, “From High-Throughput Screening to Target Validation: Benzo[d]isothiazoles as Potent and Selective Agonists of Human Transient Receptor Potential Cation Channel Subfamily M Member 5 Possessing In Vivo Gastrointestinal Prokinetic Activity in Rodents” (J Med Chem, 2021).

Legend:
[1] = target: T1, Transient receptor potential cation channel subfamily M member 5 (Mus musculus, UniProt Q9JJH7); experiment: Agonist activity at mouse TRPM5 expressed in CHO-K1 cells maintained at 80 mV final holding potential by syncroPatch assay; type: cell-based
T1 sequence (Q9JJH7 whole entry): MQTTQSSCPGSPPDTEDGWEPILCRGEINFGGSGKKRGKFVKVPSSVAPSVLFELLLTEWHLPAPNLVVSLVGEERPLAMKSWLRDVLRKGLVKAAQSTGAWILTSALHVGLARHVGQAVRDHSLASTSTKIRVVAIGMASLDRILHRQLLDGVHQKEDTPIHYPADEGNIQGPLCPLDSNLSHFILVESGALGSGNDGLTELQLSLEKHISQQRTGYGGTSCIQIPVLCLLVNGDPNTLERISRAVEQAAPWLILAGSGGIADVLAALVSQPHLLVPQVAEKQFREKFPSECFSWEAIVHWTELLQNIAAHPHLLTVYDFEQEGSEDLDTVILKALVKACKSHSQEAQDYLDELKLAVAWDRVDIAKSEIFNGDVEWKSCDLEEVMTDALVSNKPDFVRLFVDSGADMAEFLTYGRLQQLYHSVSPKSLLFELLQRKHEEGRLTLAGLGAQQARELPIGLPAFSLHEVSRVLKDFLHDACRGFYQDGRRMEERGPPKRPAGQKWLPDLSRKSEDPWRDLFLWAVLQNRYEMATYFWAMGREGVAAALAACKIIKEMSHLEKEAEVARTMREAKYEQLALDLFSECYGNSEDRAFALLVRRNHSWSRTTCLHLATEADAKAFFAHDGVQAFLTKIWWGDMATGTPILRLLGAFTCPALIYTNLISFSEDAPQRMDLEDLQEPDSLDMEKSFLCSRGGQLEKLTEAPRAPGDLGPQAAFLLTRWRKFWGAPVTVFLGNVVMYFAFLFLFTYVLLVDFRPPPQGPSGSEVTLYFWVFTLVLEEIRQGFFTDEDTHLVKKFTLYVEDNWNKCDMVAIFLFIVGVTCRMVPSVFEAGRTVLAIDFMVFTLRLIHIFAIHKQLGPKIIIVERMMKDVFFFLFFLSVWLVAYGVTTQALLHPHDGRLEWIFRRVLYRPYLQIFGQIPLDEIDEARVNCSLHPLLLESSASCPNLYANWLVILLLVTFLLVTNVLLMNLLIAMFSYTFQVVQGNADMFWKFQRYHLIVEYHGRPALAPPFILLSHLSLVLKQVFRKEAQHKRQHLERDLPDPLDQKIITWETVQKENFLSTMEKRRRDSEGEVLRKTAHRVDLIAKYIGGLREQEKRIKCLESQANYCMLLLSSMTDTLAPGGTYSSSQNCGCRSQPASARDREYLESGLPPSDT
Procedure, shortened: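 SyncroPatch 384 whole-cell recording at rt on CHO-K1 cells stably expressing human or mouse TRPM5. Intracellular solution had 2 mM Na-ATP and 5 μM free Ca2+. Cumulative doses 0.03–31.6 μM in 0.5% DMSO, 150 s each after 180 s vehicle. Current measured at the end of the +80 mV step, normalized to vehicle; pEC50 is the mean of ≥2 independent experiments.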

[2] = Protein binding in mouse plasma assessed as unbound fraction measured after 5 hrs by equilibrium dialysis based HPLC/UPLC-MS/MS analysis; type: ADME, cell-free
[3] = Drug concentration in C57BL6 mouse colon at 1 mg/kg, po administered as single dose measured after 6 hrs by LC-MS/MS analysis; type: ADME, organism-based; conditions: read-out: Ct
Procedure, shortened: (§1)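 Single oral dose of 1, 3 or 100 mg/kg in mouse. Plasma (ng/mL) and colon and ileum (ng/g) exposure sampled at 6, 24 and 48 h, and at 72 h for the top dose; mean values reported.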

[4] = Drug concentration in C57BL6 mouse colon at 1 mg/kg, po administered as single dose measured after 24 to 48 hrs by LC-MS/MS analysis; type: ADME, organism-based; conditions: in vivo, time 24-48 hrs; procedure, shortened: as §1
[5] = Drug concentration in C57BL6 mouse ileum at 1 mg/kg, po administered as single dose measured after 6 to 48 hrs by LC-MS/MS analysis; type: ADME, organism-based; conditions: in vivo, time 6-48 hrs; procedure, shortened: as §1
[6] = Drug concentration in C57BL6 mouse ileum at 3 mg/kg, po administered as single dose measured after 6 to 48 hrs by LC-MS/MS analysis; type: ADME, organism-based; conditions: in vivo, time 6-48 hrs; procedure, shortened: as §1
[7] = Drug concentration in C57BL6 mouse plasma at 100 mg/kg, po administered as single dose measured after 6 hrs by LC-MS/MS analysis; type: ADME, organism-based; procedure, shortened: as §1
[8] = Drug concentration in C57BL6 mouse colon at 100 mg/kg, po administered as single dose measured after 6 hrs by LC-MS/MS analysis; type: ADME, organism-based; conditions: read-out: Ct; procedure, shortened: as §1
[9] = Drug concentration in C57BL6 mouse colon at 100 mg/kg, po administered as single dose measured after 24 hrs by LC-MS/MS analysis; type: ADME, organism-based; conditions: read-out: Ct; procedure, shortened: as §1
Mus musculus [10] = experiment: Gastroprokinetic activity in CD-1 mouse assessed as stimulation of gastrointestinal motility by measuring fecal number at 1 mg/kg, po measured after 6 hrs (reference value: 20.1 +/-1.4); type: functional
Mus musculus [11] = experiment: Gastroprokinetic activity in CD-1 mouse assessed as stimulation of gastrointestinal motility by measuring fecal number at 10 mg/kg, po measured after 2 hrs (reference value: 5.3 +/-0.7); type: functional
Mus musculus [12] = experiment: Gastroprokinetic activity in CD-1 mouse assessed as stimulation of gastrointestinal motility by measuring fecal number at 100 mg/kg, po measured after 1 hrs (reference value: 3 +/-0.8); type: functional
Mus musculus [13] = experiment: Gastroprokinetic activity in CD-1 mouse assessed as stimulation of gastrointestinal motility by measuring fecal number at 100 mg/kg, po measured after 2 hrs (reference value: 5.3 +/-0.7); type: functional
Mus musculus [14] = experiment: Gastroprokinetic activity in CD-1 mouse assessed as stimulation of gastrointestinal motility by measuring fecal number at 100 mg/kg, po measured after 3 hrs (reference value: 9.1 +/-1.1); type: functional
Mus musculus [15] = experiment: Gastroprokinetic activity in CD-1 mouse assessed as stimulation of gastrointestinal motility by measuring total fecal weight at 1 mg/kg, po measured after 2 hrs (reference value: 0.13 +/-0.02 g); type: functional
Mus musculus [16] = experiment: Gastroprokinetic activity in CD-1 mouse assessed as stimulation of gastrointestinal motility by measuring total fecal weight at 10 mg/kg, po measured after 1 hrs (reference value: 0.08 +/-0.02 g); type: functional
Mus musculus [17] = experiment: Gastroprokinetic activity in CD-1 mouse assessed as stimulation of gastrointestinal motility by measuring total fecal weight at 100 mg/kg, po measured after 2 hrs (reference value: 0.13 +/-0.02 g); type: functional
Mus musculus [18] = experiment: Gastroprokinetic activity in CD-1 mouse assessed as stimulation of gastrointestinal motility by measuring total fecal weight at 10 mg/kg, po measured after 3 hrs (reference value: 0.21 +/-0.03 g)
Mus musculus [19] = experiment: Gastroprokinetic activity in CD-1 mouse assessed as stimulation of gastrointestinal motility by measuring total fecal weight at 100 mg/kg, po measured after 6 hrs (reference value: 0.43 +/-0.05 g)

| EC50 [1] [nM] | fraction unbound at 5 h [2] | concentration at 6 h [3] [ng/g] | Ct [4] [ng/mL] | Ct [5] [ng/mL] | Ct [6] [ng/mL] | concentration at 6 h [7] [ng/mL] | concentration at 6 h [8] [ng/g] | concentration at 24 h [9] [ng/g] | Compound | Activity (Mus musculus [10]) | Activity (Mus musculus [11]) | Activity (Mus musculus [12]) | Activity (Mus musculus [13]) | Activity (Mus musculus [14]) | Activity (Mus musculus [15]) [g] | Activity (Mus musculus [16]) [g] | Activity (Mus musculus [17]) [g] | Activity (Mus musculus [18]) [g] | Activity (Mus musculus [19]) [g] |
| --- | --- | --- | --- | --- | --- | --- | --- | --- | --- | --- | --- | --- | --- | --- | --- | --- | --- | --- | --- |
| 85.1 | – | – | – | – | – | – | – | – | Clc1cnc(CNc2ccc3sncc3c2)s1 | – | – | – | – | – | – | – | – | – | – |
| 15.8 | < 0.01 | 63.8 | < 20 | < 20 | < 20 | 22.6 | 2620 | 164 | Clc1cnc(CNc2cc3sncc3cc2Cl)s1 | 24.3 | 7.3 | 4 | 10.2 | 13 | 0.15 | 0.08 | 0.31 | 0.23 | 0.49 |
| 43.7 | < 0.01 | – | – | – | – | – | – | – | Clc1cnc(CNc2ccc3cnsc3c2)s1 | – | – | – | – | – | – | – | – | – | – |
